{"data": "Results pooled from the literature", "note": "Protocols differ between the studies behind these lines."}
{"Structure (SMILES)": "COc1cc(OC)c2nccc(N3CCc4c(cc(Cn5ccnc5)cc4-c4cn(C)nc4C(F)(F)F)C3=O)c2c1", "test system": "male CD-1 mouse, plasma", "conditions": "oral, 50 mg/kg", "Tmax": "42 min"}
{"Structure (SMILES)": "CCc1ccc(Cc2cc([C@@H]3O[C@H](CO)[C@@H](O)[C@H](O)[C@H]3O)cc3c2CCC3)cc1", "test system": "male C57BL/6 mouse, plasma", "conditions": "oral, 3 mg/kg", "Tmax": "30 min"}
{"Structure (SMILES)": "CN1CCC[C@H](CN2c3ccccc3Sc3ccccc32)C1.O=C(O)CCC(=O)O", "test system": "mouse, plasma", "conditions": "oral, 64 mg/kg, single dose", "Tmax": "120 min"}
{"Structure (SMILES)": "CNC(=O)c1cc(Oc2ccc(NC(=O)Nc3ccc(Cl)c(C(F)(F)F)c3)c(F)c2)cc[n+]1[O-]", "test system": "mouse, plasma", "conditions": "oral, 10 mg/kg, single dose", "Tmax": "324 min"}
{"Structure (SMILES)": "COc1nc(-c2cc(C)c(N[C@@H](C)c3cc(F)cc(F)c3)nn2)ccc1-n1cnc(C)c1", "test system": "male CD-1 mouse, plasma", "conditions": "intravenous, 1 mg/kg, single dose", "Tmax": "4.98 min"}
{"Structure (SMILES)": "CC(C)(C)c1ccc(O)c(CN(Cc2cc(C(C)(C)C)ccc2O)C2CCC(NC(N)=O)CC2)c1 (centres unmarked)", "test system": "male C57BL/6 mouse, plasma", "conditions": "intraperitoneal, 25 mg/kg, single dose", "Tmax": "15 min"}
{"Structure (SMILES)": "CN1C(=O)c2ccccc2[S@+]([O-])c2ccc(C(=O)NCCc3cccs3)cc21", "test system": "male C57BL/6 mouse, brain", "conditions": "intraperitoneal, 30 mg/kg, single dose", "Tmax": "15 min"}
{"Structure (SMILES)": "COc1nc(-c2cc(C)c(N[C@@H](C)c3c(F)cc(F)cc3F)nn2)ccc1-n1cnc(C)c1", "test system": "male CD-1 mouse, plasma", "conditions": "intravenous, 1 mg/kg, single dose", "Tmax": "4.98 min"}
{"Structure (SMILES)": "O=C(c1nc2ccc(F)cc2[nH]1)c1c[nH]c2c(F)cccc12", "test system": "female mouse, plasma", "conditions": "intraperitoneal, 6 mg/kg", "Tmax": "~15 min"}
{"Structure (SMILES)": "CC(C)Oc1c(NC(=O)c2ccc(NC(=O)[C@H](CC(N)=O)NC(=O)c3ccc(NC(=O)c4ccc(C#N)cc4)cc3)cc2)ccc(C(=O)Nc2ccc(C(=O)O)cc2)c1O", "test system": "male CD-1 mouse, plasma", "conditions": "subcutaneous, 5 mg/kg, single dose", "Tmax": "100 min"}
{"Structure (SMILES)": "COC(=O)CN(CCCc1ccccc1)CC(=O)N[C@@H](Cc1c[nH]cn1)c1nc(C)no1", "test system": "male C57BL/6 mouse, plasma", "conditions": "intraperitoneal, 30 mg/kg", "Tmax": "10 min"}
{"Structure (SMILES)": "CNCCN(C)c1cc(C#N)cc(CCc2cc(C)cc(N)n2)c1", "test system": "male BALB/c mouse, plasma", "conditions": "oral, 10 mg/kg", "Tmax": "15 min"}
{"Structure (SMILES)": "Cc1ccc(NC(=O)c2ccc(CN3CCN(C)CC3)cc2)cc1Nc1nccc(-c2cncc(-c3oncc3C)c2)n1", "test system": "male C57BL/6 mouse, brain", "conditions": "oral, 100 mg/kg/day", "Tmax": "120 min"}
{"Structure (SMILES)": "CC(C)NC(=O)COc1cccc(-c2nc(Nc3ccc4[nH]ncc4c3)c3ccccc3n2)c1", "test system": "male C57BL/6 mouse, plasma", "conditions": "oral, 100 mg/kg", "Tmax": "≤ 120 min"}
{"Structure (SMILES)": "COc1ccc(C(O)COc2ccc(-c3csc(-c4ccc(OCC(O)c5ccc(OC)c(OC)c5)cc4)n3)cc2)cc1OC (centres unmarked)", "test system": "C57BL/6 mouse, plasma", "conditions": "oral, 75 mg/kg", "Tmax": "60 min"}
{"Structure (SMILES)": "CSc1cc(Oc2ccnc3[nH]c(=O)cnc23)ccc1NC(=O)Nc1cc(C(C)(C)C)nn1-c1ccccc1", "test system": "BALB/c mouse, plasma", "conditions": "oral, 10 mg/kg", "Tmax": "180 min"}
{"Structure (SMILES)": "CCc1cc(OC)c2nccc(N3CCc4c(cc(Cn5ccnc5)cc4-c4cn(C)nc4C(F)(F)F)C3=O)c2c1", "test system": "male CD-1 mouse, plasma", "conditions": "oral, 50 mg/kg", "Tmax": "42 min"}
{"Structure (SMILES)": "Cc1cc(Nc2ccc(S(F)(F)(F)(F)F)cc2)n2ccnc2n1", "test system": "male Swiss mouse, plasma", "conditions": "oral, 100 mg/kg, single dose", "Tmax": "30 min"}
{"Structure (SMILES)": "CNC(=O)[C@H](Cc1c[nH]cn1)NC(=O)CN(CCCc1ccccc1)CC(=O)OC", "test system": "male C57BL/6 mouse, plasma", "conditions": "intraperitoneal, 30 mg/kg", "Tmax": "10 min"}
{"Structure (SMILES)": "CNC(=O)c1cc(Oc2ccc(NC(=O)Nc3ccc(Cl)c(C(F)(F)F)c3)c(F)c2)ccn1", "test system": "male mouse, plasma", "conditions": "oral, 10 mg/kg, single dose", "Tmax": "162 min"}
{"Structure (SMILES)": "COc1ccc2nccc(N3CCc4c(cc(Cn5ccnc5)cc4-c4cn(C)nc4C(F)(F)F)C3=O)c2c1", "test system": "male CD-1 mouse, plasma", "conditions": "oral, 50 mg/kg", "Tmax": "78 min"}
{"Structure (SMILES)": "COc1nc(-c2cc(C)c(N[C@@H](C)c3ccc(F)cc3)nn2)ccc1-n1cnc(C)c1", "test system": "male CD-1 mouse, plasma", "conditions": "oral, 5 mg/kg, single dose", "Tmax": "60 min"}
{"Structure (SMILES)": "CCc1cc(C(=O)NC)c2nccc(N3CCc4c(cc(Cn5ccnc5)cc4-c4cn(C)nc4C(F)(F)F)C3=O)c2c1", "test system": "male CD-1 mouse, plasma", "conditions": "oral, 50 mg/kg", "Tmax": "48 min"}
{"Structure (SMILES)": "CC(C)(Nc1nc(-c2ccccn2)nc2ccccc12)c1ccccn1", "test system": "female BALB/c mouse, plasma", "conditions": "oral, 50 mg/kg", "Tmax": "342 min"}
{"Structure (SMILES)": "COc1ccc(C[C@@H](C(=O)NO)n2cc(CNS(=O)(=O)c3ccc(-c4ccccc4)s3)nn2)cc1", "test system": "female CD-1 mouse, plasma", "conditions": "intraperitoneal, 50 mg/kg", "Tmax": "20 min"}
{"Structure (SMILES)": "CC=Cc1ccc(O)c(OC)c1", "test system": "mouse, lung", "conditions": "intranasal, 100 mg/kg", "Tmax": "5 min"}
{"Structure (SMILES)": "COc1ccc(CNc2c3c(nc4ccc(C#N)cc24)CCN(C(C)=O)C3)cc1Cl", "test system": "mouse, plasma", "conditions": "intraperitoneal, 25 mg/kg", "Tmax": "15 min"}
{"Structure (SMILES)": "Cc1c(-c2cc3ccccc3n2Cc2ccc(F)cc2)nc2cc(C(=O)N3CCC[C@@H](N)C3)ccn12", "test system": "male BALB/c mouse, plasma", "conditions": "oral, 10 mg/kg", "Tmax": "30 min"}
{"Structure (SMILES)": "CS(=O)(=O)CCNCc1ccc(-c2ccc3ncnc(Nc4ccc(OCc5cccc(F)c5)c(Cl)c4)c3c2)o1", "test system": "nude mouse, plasma", "conditions": "oral, 50 mg/kg, single dose", "Tmax": "60 min"}
{"Structure (SMILES)": "CN1CCN(C(=O)CN[C@@H]2C[C@H]2c2ccc(OCc3ccccc3)cc2)CC1", "test system": "mouse, plasma", "conditions": "intraperitoneal, 10 mg/kg", "Tmax": "4.8 min"}
{"Structure (SMILES)": "Cc1cc(NC(=O)c2cccc3cc(-c4cccc5[nH]nc(N)c45)ccc23)ccc1F", "test system": "male CD-1 mouse, brain", "conditions": "oral, 10 mg/kg", "Tmax": "120 min"}
{"Structure (SMILES)": "Cc1ccc2cncc(N3CCc4c(cc(Cn5ccnc5)cc4-c4cn(C)nc4C(F)(F)F)C3=O)c2c1", "test system": "male CD-1 mouse, plasma", "conditions": "oral, 50 mg/kg", "Tmax": "78 min"}
{"Structure (SMILES)": "OC[C@H]1O[C@@H](c2ccc(Cl)c(Cc3ccc(O[C@H]4CCOC4)cc3)c2)[C@H](O)[C@@H](O)[C@@H]1O", "test system": "CD-1 mouse, plasma", "conditions": "oral, 10 mg/kg", "Tmax": "15 min"}
{"Structure (SMILES)": "CC(C)c1cnn2c(NCc3ccccc3)cc(NC[C@H]3CCNC[C@@H]3O)nc12", "test system": "female nude mouse, tumour", "conditions": "oral, 100 mg/kg, tumour-bearing", "Tmax": "360 min"}
{"Structure (SMILES)": "CC(C)(C)c1cc(NC(=O)Nc2ccc(Oc3ccnc4[nH]c(=O)cnc34)cc2F)n(-c2ccccc2)n1", "test system": "BALB/c mouse, plasma", "conditions": "intravenous, 2 mg/kg", "Tmax": "4.98 min"}
{"Structure (SMILES)": "COc1ccc2c3c1O[C@H]1C[C@@H](OC(=O)c4ccccc4)C=C[C@@]31CCN(C)C2", "test system": "mouse, brain", "conditions": "intravenous, 3 mg/kg", "Tmax": "3 min"}
{"Structure (SMILES)": "C=CC(=O)N1CC2CC(n3nc(-c4ccc(C(=O)Nc5ccccn5)cc4)c4c(N)ncnc43)CC2C1 (centres unmarked)", "test system": "SCID mouse, plasma", "conditions": "oral, 0.2 mg/kg", "Tmax": "15 min"}
{"Structure (SMILES)": "O=S(=O)(c1ccc(-c2ccc3nccc(Nc4ccncn4)c3c2)cc1)N1CCOCC1", "test system": "female BALB/c mouse, plasma", "conditions": "intraperitoneal, 10 mg/kg", "Tmax": "15 min"}
